Experimental data: ChEMBL document CHEMBL3872233, “Topical Treatment of Leishmania tropica Infection Using (-)-α-Bisabolol Ointment in a Hamster Model: Effectiveness and Safety Assessment” (J Nat Prod, 2016)
Calls of active or inactive are those of the source. The calls are words filed in the database; no cut-off is given here.

Legend:
[1] = tested on: Leishmania tropica; assay: (§1) Antileishmanial activity against Leishmania tropica MHOM/MA/1988/LEM1314 promastigotes infected in Syrian hamster assessed as reduction in lesion thickness at 200 mg administered once daily through oral gavage for 3 weeks starting at week 7 post infection measured 1 week post last dose relative to control; type: functional; parameters: scale not given: the % may be the effect or the level left
How it was run: (§2)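 L. tropica stationary-phase promastigotes (3 × 10^7 in 50 μL PBS) injected into the left hind footpad. Treatment began at week 7 (+75% footpad thickness) and ran daily for 21 days, n = 10/group. Routes were 50 mg ointment on the lesion (cetyl alcohol/lanolin/petrolatum base), gavage in olive oil, or intralesional meglumine antimoniate 2 mg SbV/kg. Lesion thickness was measured weekly against base-only ointment; sacrifice was 1 week after the last dose.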

[2] = tested on: Leishmania tropica; assay: as §1, with “5 %” for “200 mg”, “tropically on footpad” for “through oral gavage”; type: functional; parameters: scale not given: the % may be the effect or the level left; how it was run: as §2
[3] = tested on: Leishmania tropica; assay: as §1, with “parasite load in foodpad skin” for “lesion thickness”, “1 %” for “200 mg”, “tropically on footpad” for “through oral gavage”, “dose by qPCR analysis” for “dose”; type: functional; parameters: scale not given: the % may be the effect or the level left
How it was run: (§3)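 Hamsters were infected in the footpad and treated daily for 21 days from week 7 post-infection, n = 10/group, and sacrificed 1 week after the last dose. Footpad skin, liver and spleen DNA was assayed by L. tropica-specific TaqMan qPCR (chromosome 29 target), in triplicate with 50 ng DNA per 25 μL reaction. Load was interpolated from Ct on a calibration curve of promastigote DNA, relative to base-ointment controls.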

[4] = tested on: Leishmania tropica; assay: as §1, with “parasite load in foodpad skin” for “lesion thickness”, “5 %” for “200 mg”, “tropically on footpad” for “through oral gavage”, “dose by qPCR analysis” for “dose”; type: functional; parameters: scale not given: the % may be the effect or the level left; how it was run: as §3
[5] = tested on: Syrian golden hamster; assay: Toxicity in Syrian hamster assessed as pain at 500 mg/kg, po or 5 % administered tropically on footpad for 28 days; type: organism-based, Mesocricetus auratus; settings: in vivo, 672 h
[6] = tested on: Syrian golden hamster; assay: Toxicity in Syrian hamster infected with Leishmania tropica MHOM/MA/1988/LEM1314 promastigotes assessed as mean serum AST levels at 200 mg/kg administered through oral gavage for 3 weeks starting at week 7 post infection measured 1 week post last dose (reference value: 77.1 +/- 0.9 U/L); type: organism-based, Mesocricetus auratus; settings: in vivo, 168 h
[7] = tested on: Syrian golden hamster; assay: Toxicity in Syrian hamster infected with Leishmania tropica MHOM/MA/1988/LEM1314 promastigotes assessed as mean serum AST levels at 1 % administered tropically on footpad for 3 weeks starting at week 7 post infection measured 1 week post last dose (reference value: 77.1 +/- 0.9 U/L); type: organism-based, Mesocricetus auratus; settings: in vivo, topical_or_ocular, 168 h
[8] = tested on: Syrian golden hamster; assay: Toxicity in Syrian hamster infected with Leishmania tropica MHOM/MA/1988/LEM1314 promastigotes assessed as mean serum AST levels at 2.5 % administered tropically on footpad for 3 weeks starting at week 7 post infection measured 1 week post last dose (reference value: 77.1 +/- 0.9 U/L); type: organism-based, Mesocricetus auratus; settings: in vivo, topical_or_ocular, 168 h
[9] = tested on: Syrian golden hamster; assay: Toxicity in Syrian hamster assessed as mean serum ALT levels at 500 mg/kg administered through oral gavage for 28 days (reference value: 82.2 +/- 4.8 U/L); type: organism-based, Mesocricetus auratus; settings: in vivo, 672 h
[10] = tested on: Syrian golden hamster; assay: Toxicity in Syrian hamster infected with Leishmania tropica MHOM/MA/1988/LEM1314 promastigotes assessed as mean serum ALT levels at 2.5 % administered tropically on footpad for 3 weeks starting at week 7 post infection measured 1 week post last dose (reference value: 81.6 +/- 4.9 U/L); type: organism-based, Mesocricetus auratus; settings: in vivo, topical_or_ocular, 168 h
[11] = tested on: Syrian golden hamster; assay: Toxicity in Syrian hamster infected with Leishmania tropica MHOM/MA/1988/LEM1314 promastigotes assessed as mean serum ALT levels at 5 % administered tropically on footpad for 3 weeks starting at week 7 post infection measured 1 week post last dose (reference value: 81.6 +/- 4.9 U/L); type: organism-based, Mesocricetus auratus; settings: in vivo, topical_or_ocular, 168 h
[12] = tested on: Syrian golden hamster; assay: Toxicity in Syrian hamster assessed as mean serum creatinine levels at 5 % administered tropically on footpad for 28 days (reference value: 0.21 +/- 0.2 mg/dl); type: organism-based, Mesocricetus auratus; settings: in vivo, topical_or_ocular, 672 h
[13] = tested on: Syrian golden hamster; assay: Toxicity in Syrian hamster assessed as mean serum creatinine levels at 500 mg/kg administered through oral gavage for 28 days (reference value: 0.21 +/- 0.2 mg/dl); type: organism-based, Mesocricetus auratus; settings: in vivo, 672 h
[14] = tested on: Syrian golden hamster; assay: Toxicity in Syrian hamster infected with Leishmania tropica MHOM/MA/1988/LEM1314 promastigotes assessed as mean serum creatinine levels at 1 % administered tropically on footpad for 3 weeks starting at week 7 post infection measured 1 week post last dose (reference value: 0.19 mg/dl); type: organism-based, Mesocricetus auratus; settings: in vivo, topical_or_ocular, 168 h
[15] = tested on: Syrian golden hamster; assay: Toxicity in Syrian hamster infected with Leishmania tropica MHOM/MA/1988/LEM1314 promastigotes assessed as mean serum ALP levels at 2.5 % administered tropically on footpad for 3 weeks starting at week 7 post infection measured 1 week post last dose (reference value: 14.4 +/- 0.9 U/L); type: organism-based, Mesocricetus auratus; settings: in vivo, topical_or_ocular, 168 h
[16] = tested on: Syrian golden hamster; assay: Toxicity in Syrian hamster assessed as urea levels at 500 mg/kg administered through oral gavage for 28 days (reference value: 33.2 +/- 2.8 mg/dl); type: organism-based, Mesocricetus auratus; settings: in vivo, 672 h
[17] = tested on: Syrian golden hamster; assay: Toxicity in Syrian hamster infected with Leishmania tropica MHOM/MA/1988/LEM1314 promastigotes assessed as urea levels at 200 mg/kg administered through oral gavage for 3 weeks starting at week 7 post infection measured 1 week post last dose (reference value: 32.5 +/- 0.8 mg/dl); type: organism-based, Mesocricetus auratus; settings: in vivo, 168 h
[18] = tested on: Syrian golden hamster; assay: Toxicity in Syrian hamster assessed as liver weight at 500 mg/kg administered through oral gavage for 28 days (reference value: 4.1 +/- 0.7 g); type: organism-based, Mesocricetus auratus; settings: in vivo, 672 h
[19] = tested on: Syrian golden hamster; assay: Toxicity in Syrian hamster infected with Leishmania tropica MHOM/MA/1988/LEM1314 promastigotes assessed as stress at 200 mg/kg administered through oral gavage for 3 weeks starting at week 7 post infection measured during compound dosing or measured 1 week post last dose; type: organism-based, Mesocricetus auratus; settings: in vivo, 168 h
How it was run: (§4)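 Infected hamsters (footpad, 3 × 10^7 promastigotes) were gavaged daily for 21 days from week 7 post-infection at 200 mg/kg in olive oil, n=10.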

[20] = tested on: Syrian golden hamster; assay: Toxicity in Syrian hamster infected with Leishmania tropica MHOM/MA/1988/LEM1314 promastigotes assessed as pain at 200 mg/kg administered through oral gavage for 3 weeks starting at week 7 post infection measured during compound dosing or measured 1 week post last dose; type: organism-based, Mesocricetus auratus; settings: in vivo, 168 h; how it was run: as §4
[21] = Toxicity in po dosed dog; type: organism-based, Canis lupus familiaris; settings: in vivo
[22] = tested on: Leishmania tropica; assay: as §1, with “parasite load in liver” for “lesion thickness”, “dose by qPCR analysis” for “dose”; type: functional, tissue-based; how it was run: as §3
[23] = tested on: Leishmania tropica; assay: as §1, with “parasite load in liver” for “lesion thickness”, “1 %” for “200 mg”, “tropically on footpad” for “through oral gavage”, “dose by qPCR analysis” for “dose”; type: functional, tissue-based; how it was run: as §3
[24] = tested on: Leishmania tropica; assay: as §1, with “parasite load in liver” for “lesion thickness”, “2.5 %” for “200 mg”, “tropically on footpad” for “through oral gavage”, “dose by qPCR analysis” for “dose”; type: functional, tissue-based; how it was run: as §3
[25] = tested on: Leishmania tropica; assay: as §1, with “parasite load in liver” for “lesion thickness”, “5 %” for “200 mg”, “tropically on footpad” for “through oral gavage”, “dose by qPCR analysis” for “dose”; type: functional, tissue-based; how it was run: as §3
[26] = tested on: Leishmania tropica; assay: as §1, with “parasite load in spleen” for “lesion thickness”, “5 %” for “200 mg”, “tropically on footpad” for “through oral gavage”, “dose by qPCR analysis” for “dose”; type: functional; how it was run: as §3
[27] = tested on: Leishmania tropica; assay: Antileishmanial activity against Leishmania tropica MHOM/MA/1988/LEM1314 promastigotes infected in Syrian hamster assessed as reduction in parasite load in spleen at 2 mg/kg administered intralesionally once daily on footpad for 3 weeks starting at week 7 post infection measured 1 week post last dose by qPCR analysis relative to control; type: functional, organism-based; how it was run: as §3

Work on CC(C)=CCC[C@](C)(O)[C@@H]1CC=C(C)CC1 [LEVOMENOL] yielded an Activity [1] of 62.5%, an Activity [2] of 55.2% and an Activity [3] of 56%. For the same compound, the Activity [4] was 82%, the Activity [5] was “Non-Toxic” and the Activity [6] was 77.9 U/L. The Activity [7] was 82.2 U/L, the Activity [8] was 87 U/L and the Activity [9] was 82.6 U/L. The Activity [10] was 81.3 U/L, the Activity [11] was 81.8 U/L and the Activity [12] was 0.19 mg/dL. It also gave an Activity [13] of 0.19 mg/dL, an Activity [14] of 0.22 mg/dL and an Activity [15] of 13.3 U/L. It also gave an Activity [16] of 33.7 mg/dL, an Activity [17] of 34.4 mg/dL and an Activity [18] of 3.5 g. The Activity [19] was “Non-Toxic”, the Activity [20] was “Non-Toxic” and the LOAEL [21] was 2 mL/kg. The Activity [22] was “Active”, the Activity [23] was “Active” and the Activity [24] was “Active”. For the same compound, the Activity [25] was “Active”, the Activity [26] was “Active” and the Activity [27] was “Active”.
